Experimental data as given in ChEMBL document CHEMBL4049421, “Design, Synthesis, and Pharmacological Characterization of N-(4-(2 (6,7-Dimethoxy-3,4-dihydroisoquinolin-2(1H)yl)ethyl)phenyl)quinazolin-4-amine Derivatives: Novel Inhibitors Reversing P-Glycoprotein-Mediated Multidrug Resistance” (J Med Chem, 2017).
pEC50: −log10 of the molar value. Active and inactive are the calls of the source. The calls are words filed in the database; no cut-off is given here.

Key:
[1] = Cytotoxicity against human K562 cells assessed as cell viability at 1.0 uM after 48 hrs by MTT assay (reference value: >99%); type: cell-based; settings: read-out: Activity
Homo sapiens [2] = species on record: Homo sapiens; assay: Inhibition of P-gp in human K562/A02 cells assessed as potentiation of doxorubicin-induced cytotoxicity at 1 uM preincubated for 24 hrs followed by compound washout for 24 hrs and subsequent doxorubicin addition measured after 48 hrs by MTT assay; type: cell-based
Outline: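 K562/A02 cells (1×10^4 cells per well) were preincubated 24 h with modulator (1.0 μM or 5.0 μM) or PBS. Cells were washed 0 or 3 times with medium and held for 0, 6, 12 or 24 h. A DOX concentration series was then added for 48 h, and viability was read by MTT. Triplicate determinations.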

[3] = Selective index, ratio of IC50 for human K562 cells to EC50 for inhibition of P-gp in human K562/A02 cells assessed as potentiation of doxorubicin-induced cytotoxicity
Outline: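 Reversal EC50 is the modulator concentration that halves the DOX IC50 in K562/A02 cells, from % DOX IC50 plotted against log modulator concentration. The index divides the MTT IC50 in K562, K562/A02 or HUVEC cells by this EC50.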

[4] = Cytotoxicity against human K562/A02 cells assessed as cell viability at 1.0 uM after 48 hrs by MTT assay (reference value: >99%); type: cell-based; settings: read-out: Activity
[5] = Inhibition of P-gp in human K562/A02 cells assessed as potentiation of doxorubicin-induced cytotoxicity by measuring fold reduction in doxorubicin IC50 after 48 hrs by MTT assay relative to doxorubicin alone; type: cell-based; settings: K562/A02, 48 h
Outline: (§1)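 K562/A02 cells (1×10^4 cells per well) were exposed to a DOX concentration series, alone or with modulator at 1.0 μM, for 48 h. Viability was read by MTT at 490 nm. Reversal fold = DOX IC50 without inhibitor / DOX IC50 with inhibitor, mean ± SD of three tests.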

Rattus norvegicus [6] = assay: Effect on plasma concentration of doxorubicin in Sprague-Dawley rat at 5 mg/kg, iv co-administered with doxorubicin measured after 8 hrs by LC-MS/MS analysis; type: ADME, organism-based; settings: in vivo
Outline: (§2)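 Male SD rats received DOX 10 mg/kg i.v. alone or with modulator 5 mg/kg i.v. Orbital blood was taken at 5 min to 8 h. Plasma DOX was measured by LC-MS/MS with DNR (0.5 μg/mL) as internal standard. Mean ± SD, n = 3.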

[7] = Plasma clearance in Sprague-Dawley rat at 10 mg/kg, po measured after 24 hrs by LC-MS/MS analysis; type: ADME, organism-based
Outline: (§3)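 Male Sprague-Dawley rats, n = 3 per group, given drug in Tween-80/ethanol/saline (5:10:85, v/v) at 10 mg/kg p.o. or 5 mg/kg i.v. Retro-orbital blood was taken at 5 min to 24 h, and plasma separated at 900g. Samples were spiked with internal standard, methanol-precipitated and quantified by LC-MS/MS. F = (AUCpo/AUCiv)×(dose iv/dose po)×100%.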

[8] = Oral bioavailability in Sprague-Dawley rat plasma at 10 mg/kg measured after 24 hrs by LC-MS/MS analysis; type: ADME, organism-based; outline: as §3
Homo sapiens [9] = species on record: Homo sapiens; assay: Inhibition of ATPase activity in human P-gp membrane fraction at 0.5 uM in presence of ATP after 1 hr by luciferase […]; type: cell membranes
Outline: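 Human P-gp membrane fraction (~25 μg) was incubated with compound at 0.5, 5.0 or 50.0 μM in 0.5% DMSO, with a 100 μM sodium vanadate reference. Reaction was started with 5.0 mM MgATP, 1 h at 37 °C. Remaining ATP was read by luciferase luminescence after 20 min at room temperature, relative to vanadate. n = 3.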

Homo sapiens [10] = species on record: Homo sapiens; assay: Inhibition of P-gp in human K562/A02 cells assessed as potentiation of doxorubicin-induced cytotoxicity by measuring fold reduction in doxorubicin IC50 at 1.0 uM after 48 hrs by MTT assay relative to doxorubicin alone; type: cell-based; outline: as §1
Rattus norvegicus [11] = assay: AUC(0 to 24 hrs) in Sprague-Dawley rat plasma at 5 mg/kg, iv measured after 24 hrs by LC-MS/MS analysis; type: ADME, organism-based; design: dose 5 mg/kg, time < 24 hr, route intravenous; settings: in vivo; outline: as §3
Rattus norvegicus [12] = assay: Effect on half life of doxorubicin in Sprague-Dawley rat at 5 mg/kg, iv co-administered with doxorubicin measured after 8 hrs by LC-MS/MS analysis; type: ADME, organism-based; settings: in vivo; outline: as §2
Homo sapiens [13] = species on record: Homo sapiens; assay: Inhibition of P-gp in human K562/A02 cells assessed as accumulation of doxorubicin at 0.1 uM to 5.0 uM after 150 mins by fluorescence spectrophotometric analysis; type: cell-based
Outline: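 K562/A02 cells (4×10^5) were incubated 150 min at 37 °C with 20.0 μM DOX plus modulator at various concentrations, with 0.1% DMSO as negative control. Cells were washed with cold PBS and lysed in HCl/Triton X-100/isopropanol. DOX fluorescence was read at ex 460 / em 587 nm. Mean ± SD, n = 3.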

[14] = Cmax in Sprague-Dawley rat at 5 mg/kg, iv measured after 24 hrs by LC-MS/MS analysis; type: ADME, organism-based; design: dose 5 mg/kg, route intravenous; settings: in vivo; outline: as §3

COc1cc2c(cc1OC)CN(CCc1ccc(Nc3nc(-c4ccncc4)nc4ccccc34)cc1)CC2
viability at 48 h, 1 µM [1]: 96.5%
inhibition (Homo sapiens [2]): Active
Ratio IC50/EC50 [3]: 75.6
viability at 48 h, 1 µM [4]: > 99%
pEC50 [5]: 7.24
Activity (Rattus norvegicus [6]): Non-Toxic
CL/F [7]: 49.9 mL/min/kg
bioavailability [8]: 95.3%
inhibition (Homo sapiens [9]): Active
fold change (FC) (Homo sapiens [10]): 30.9
AUC (Rattus norvegicus [11]): 1660 ng·h/mL
Activity (Rattus norvegicus [12]): Non-Toxic
inhibition (Homo sapiens [13]): Active
Cmax [14]: 570 ng/mL
